# Key:
# Format in all cases: functional
# SNB-75 = test: Antitumor activity against human SNB75 cells after 48 hrs by Sulforhodamine B assay; conditions: SNB-75, 48 h
# Method in brief: (§1)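 NCI 60-cell-line screen. Secondary five-dose test at 100, 10, 1.0, 0.1 and 0.01 µM with continuous drug exposure for 48 h. Cell growth was estimated by sulforhodamine B protein staining. […] LC50 was also reported.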
# MCF7 = test: Antitumor activity against human MCF7 cells after 48 hrs by Sulforhodamine B assay; conditions: MCF7, 48 h; method in brief: as §1
# [1] = Antitumor activity against human LOXIMVI cells after 48 hrs by Sulforhodamine B assay; conditions: LOX IMVI; method in brief: as §1
# SK-MEL-2 = test: Antitumor activity against human SK-MEL-2 cells after 48 hrs by Sulforhodamine B assay; conditions: SK-MEL-2, 48 h; method in brief: as §1
# [2] = Antitumor activity against human PC3 cells after 48 hrs by Sulforhodamine B assay; conditions: PC-3, 48 h; method in brief: as §1
# DU-145 = test: Antitumor activity against human DU145 cells after 48 hrs by Sulforhodamine B assay; conditions: DU-145, 48 h; method in brief: as §1
# SK-MEL-28 = test: Antitumor activity against human SK-MEL-28 cells after 48 hrs by Sulforhodamine B assay; conditions: SK-MEL-28, 48 h; method in brief: as §1
# MDA-MB-435 = test: Antitumor activity against human MDA-MB-435 cells after 48 hrs by Sulforhodamine B assay; conditions: MDA-MB-435, 48 h; method in brief: as §1
# [3] = Antitumor activity against human BT549 cells after 48 hrs by Sulforhodamine B assay; conditions: BT-549, 48 h; method in brief: as §1
# SF-268 = test: Antitumor activity against human SF268 cells after 48 hrs by Sulforhodamine B assay; conditions: SF-268, 48 h; method in brief: as §1
# IGROV-1 = test: Antitumor activity against human IGROV1 cells after 48 hrs by Sulforhodamine B assay; conditions: IGROV-1, 48 h; method in brief: as §1
# [4] = Antitumor activity against human Hs 578T cells after 48 hrs by Sulforhodamine B assay; method in brief: as §1
# [5] = Antitumor activity against human UACC257 cells after 48 hrs by Sulforhodamine B assay; conditions: UACC-257, 48 h; method in brief: as §1
# NCI-H460 = test: Antitumor activity against human NCI-H460 cells after 48 hrs by Sulforhodamine B assay; conditions: NCI-H460, 48 h; method in brief: as §1
# A549 = test: Antitumor activity against human A549 cells after 48 hrs by Sulforhodamine B assay; conditions: A549, 48 h; method in brief: as §1
# [6] = Antitumor activity against human MOLT4 cells after 48 hrs by Sulforhodamine B assay; conditions: MOLT-4, 48 h; method in brief: as §1
# T47D = test: Antitumor activity against human T47D cells after 48 hrs by Sulforhodamine B assay; method in brief: as §1
# NCI-H23 = test: Antitumor activity against human NCI-H23 cells after 48 hrs by Sulforhodamine B assay; conditions: NCI-H23, 48 h; method in brief: as §1
# [7] = Antitumor activity against human OVCAR8 cells after 48 hrs by Sulforhodamine B assay; conditions: OVCAR-8, 48 h; method in brief: as §1
# CCRF-CEM = test: Antitumor activity against human CCRF-CEM cells after 48 hrs by Sulforhodamine B assay; method in brief: as §1
# [8] = Antitumor activity against human COLO205 cells after 48 hrs by Sulforhodamine B assay; conditions: COLO 205, 48 h; method in brief: as §1
# [9] = Antitumor activity against human HCT15 cells after 48 hrs by Sulforhodamine B assay; conditions: HCT-15, 48 h; method in brief: as §1
# MDA-MB-231 = test: Antitumor activity against human MDA-MB-231 cells after 48 hrs by Sulforhodamine B assay; conditions: MDA-MB-231, 48 h; method in brief: as §1
# [10] = Antitumor activity against human NCI-ADR-RES cells after 48 hrs by Sulforhodamine B assay; method in brief: as §1
# SNB-19 = test: Antitumor activity against human SNB19 cells after 48 hrs by Sulforhodamine B assay; conditions: SNB-19, 48 h; method in brief: as §1
# MDA-MB-468 = test: Antitumor activity against human MDA-MB-468 cells after 48 hrs by Sulforhodamine B assay; conditions: MDA-MB-468, 48 h; method in brief: as §1
# KM12 = test: Antitumor activity against human KM12 cells after 48 hrs by Sulforhodamine B assay; conditions: KM12, 48 h; method in brief: as §1
# SW-620 = test: Antitumor activity against human SW620 cells after 48 hrs by Sulforhodamine B assay; conditions: SW-620, 48 h; method in brief: as §1
# [11] = Antitumor activity against human SF295 cells after 48 hrs by Sulforhodamine B assay; conditions: SF-295, 48 h; method in brief: as §1
# K562 = test: Antitumor activity against human K562 cells after 48 hrs by Sulforhodamine B assay; conditions: K562, 48 h; method in brief: as §1
# NCI-H226 = test: Antitumor activity against human NCI-H226 cells after 48 hrs by Sulforhodamine B assay; conditions: NCI-H226, 48 h; method in brief: as §1
# Malme-3M = test: Antitumor activity against human MALME-3M cells after 48 hrs by Sulforhodamine B assay; method in brief: as §1
# [12] = Antitumor activity against human RPMI8226 cells after 48 hrs by Sulforhodamine B assay; conditions: RPMI-8226, 48 h; method in brief: as §1
# [13] = Antitumor activity against human OVCAR3 cells after 48 hrs by Sulforhodamine B assay; conditions: OVCAR-3, 48 h; method in brief: as §1
# HOP-62 = test: Antitumor activity against human HOP62 cells after 48 hrs by Sulforhodamine B assay; conditions: HOP-62, 48 h; method in brief: as §1
# [14] = Antitumor activity against human HCT116 cells after 48 hrs by Sulforhodamine B assay; conditions: HCT-116, 48 h; method in brief: as §1
# M14 = test: Antitumor activity against human M14 cells after 48 hrs by Sulforhodamine B assay; conditions: M14, 48 h; method in brief: as §1
# NCI-H522 = test: Antitumor activity against human NCI-H522 cells after 48 hrs by Sulforhodamine B assay; conditions: NCI-H522, 48 h; method in brief: as §1
# [15] = Antitumor activity against human SF539 cells after 48 hrs by Sulforhodamine B assay; conditions: SF-539, 48 h; method in brief: as §1
# [16] = read-out: LC50 (the source's name)
compound,measurement,setting,value
Cc1ccc(C2=Nc3c(N)ncnc3NC(c3sc(Cl)nc3Cl)C2)cc1 (stereo not drawn),GI50,SNB-75,1.63 µM
same,LC50 (concentration killing 50% of cells),SNB-75,38.1 µM
same,GI50,MCF7,3.56 µM
same,CC50,MCF7; [16],97.6 µM
same,GI50,[1],5.39 µM
same,CC50,[1]; [16],43.2 µM
same,GI50,SK-MEL-2,2.98 µM
same,LC50,SK-MEL-2,35.6 µM
same,GI50,[2],5.89 µM
same,CC50,[2]; [16],73.1 µM
same,GI50,DU-145,11.2 µM
same,CC50,DU-145; [16],52.4 µM
same,GI50,SK-MEL-28,4.26 µM
same,LC50,SK-MEL-28,42.8 µM
same,GI50,MDA-MB-435,1.47 µM
same,CC50,MDA-MB-435; [16],39 µM
same,GI50,[3],3.93 µM
same,CC50,[3]; [16],40.6 µM
same,GI50,SF-268,5.68 µM
same,CC50,SF-268; [16],67.3 µM
same,GI50,IGROV-1,7.08 µM
same,CC50,IGROV-1; [16],63.2 µM
same,GI50,[4],2.44 µM
same,CC50,[4]; [16],> 100 µM
same,GI50,[5],6.76 µM
same,CC50,[5]; [16],48.6 µM
same,GI50,NCI-H460,4.06 µM
same,LC50,NCI-H460,49.4 µM
same,GI50,A549,5.02 µM
same,CC50,A549; [16],52.5 µM
same,GI50,[6],4.06 µM
same,LC50,[6],> 100 µM
same,GI50,T47D,3.35 µM
same,CC50,T47D; [16],> 100 µM
same,GI50,NCI-H23,8.23 µM
same,LC50,NCI-H23,58.7 µM
same,GI50,[7],4.8 µM
same,LC50 (concentration killing 50% of cells),[7],80.7 µM
same,GI50,CCRF-CEM,3.21 µM
same,CC50,CCRF-CEM; [16],> 100 µM
same,GI50,[8],4.18 µM
same,CC50,[8]; [16],42.1 µM
same,GI50,[9],3.05 µM
same,CC50,[9]; [16],50.1 µM
same,GI50,MDA-MB-231,3.86 µM
same,LC50 (concentration killing 50% of cells),MDA-MB-231,42.1 µM
same,GI50,[10],3.13 µM
same,CC50,[10]; [16],58.5 µM
same,GI50,SNB-19,5.51 µM
same,LC50,SNB-19,47.2 µM
same,GI50,MDA-MB-468,2.12 µM
same,LC50,MDA-MB-468,41.6 µM
same,GI50,KM12,3.8 µM
same,CC50,KM12; [16],40.4 µM
same,GI50,SW-620,3.42 µM
same,CC50,SW-620; [16],40.7 µM
same,GI50,[11],3.06 µM
same,CC50,[11]; [16],36.4 µM
same,GI50,K562,1.68 µM
same,CC50,K562; [16],> 100 µM
same,GI50,NCI-H226,13.7 µM
same,CC50,NCI-H226; [16],90.3 µM
same,GI50,Malme-3M,6.33 µM
same,CC50,Malme-3M; [16],44 µM
same,GI50,[12],4.99 µM
same,LC50 (concentration causing 50% net cell kill),[12],> 100 µM
same,GI50,[13],3.6 µM
same,CC50,[13]; [16],43.4 µM
same,GI50,HOP-62,3.72 µM
same,LC50 (concentration giving 50% net cell kill),HOP-62,48.9 µM
same,GI50,[14],3.7 µM
same,CC50,[14]; [16],37.3 µM
same,GI50,M14,2.64 µM
same,CC50,M14; [16],35.6 µM
same,GI50,NCI-H522,4.05 µM
same,CC50,NCI-H522; [16],42.1 µM
same,GI50,[15],2.69 µM
same,CC50,[15]; [16],33.1 µM

# Source: ChEMBL document CHEMBL3407460, “Synthesis of novel thiazole-based 8,9-dihydro-7H-pyrimido[4,5-b][1,4]diazepines as potential antitumor and antifungal agents” (2015)
